Test results taken from article PMC7931189 (ACS Omega, 2021).
Entries after “also recorded” stand apart in the source; their conditions may differ.

Tests used:
[1] = system: human colorectal carcinoma cells (HCT-116); assay: Antiproliferative activity by the MTT assay, HCT-116; assay type: cell-based; conditions: for IC50: Homo sapiens, HCT-116, 48 h, read-out: IC50 HCT-116; for inhibitory action on HCT-116 cells: MTT, 48 h post treatment, result in words
Outline: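 HCT-116 cells grown in DMEM with L-glutamine, fetal bovine serum, selenium chloride and penicillin-streptomycin; exposed to test compound at 0.06–0.7 mg/mL for 48 h, untreated wells as control. MTT (5.0 mg/mL) added for 4 h, then DMSO; absorbance read at 570 nm. Percent viability calculated relative to control; one-way ANOVA with Student's t-test for p-values.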

HCT-116 cells = assay: Nuclear DNA staining; assay type: cell-based, human; conditions: 0.1 mg/mL, 48 h, compared to nontreated control
Outline: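 HCT-116 cells exposed to test compound at 0.1 mg/mL for 48 h alongside untreated controls. Cells then fixed in 4% paraformaldehyde, permeabilised with Triton X-100 in PBS and stained with DAPI. Nuclei imaged by confocal scanning microscopy at 200× magnification and scored for loss of staining, condensation and disintegration.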

SMILES | IC50 [1] [µM] | inhibitory action on HCT-116 cells [1] | nuclear staining / nuclear disintegration of DAPI stained HCT-116 cells (HCT-116 cells)
CC(C)(C(=O)O)C(O)c1ccc(Cl)cc1 (stereo not shown) [compound 1, 3-(4-chlorophenyl)-3-hydroxy-2,2-dimethylpropanoic acid] | 1270 ± 40 | showed inhibitory activities | –
CC(C)(C(=O)NN)C(O)c1ccc(Cl)cc1 (stereo not shown) [compound 2, 3-(4-chlorophenyl)-3-hydroxy-2,2-dimethylpropanehydrazide] | 1650 ± 60 | showed inhibitory activities | –
CN(C)c1ccc(C=NNC(=O)C(C)(C)C(O)c2ccc(Cl)cc2)cc1 (stereo not shown) [compound 3, 3-(4-chlorophenyl)-N′-(4-(dimethylamino)benzylidene)-3-hydroxy-2,2-dimethylpropanehydrazide] | 267 ± 30 | showed inhibitory activities | significant loss (arrows) of staining; also recorded: significant loss of nuclear staining
